Data from ChEMBL document CHEMBL1135805 (J Med Chem, 2002).
pEC50, pIC50: −log10 of the molar value.

Experiments:
[1] = tested on: Breast cancer cell line; test: Concentration that reduces the difference in reversal of DOX accumulation between MDA-435/LCC6 and MDA-435/LCC6-MDRI cells by 50%.; type: functional, cell-based; conditions: Homo sapiens
Outline: (§1)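 They were then given test compound at five concentrations plus DOX (4 μM) or [³H] VBL (5 nM) for 3 h, in triplicate, and washed with ice-cold 0.15 M NaCl. DOX was extracted in 20% TCA and read by fluorescence (ex 500/em 580 nm); VBL was counted by scintillation. Values were corrected for cell number. EC50 is the concentration halving the accumulation difference between the two lines, interpolated from dose-response curves. […] Mean ± SE, ≥3 experiments.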

[2] = tested on: Breast cancer cell line; test: Potency relative to progesterone in reducing the difference in reversing of [3H]VBL accumulation between MDA-435/LCC6 and MDA-435/LCC6-MDRI cells; type: functional, Homo sapiens; outline: as §1
[3] = tested on: Breast cancer cell line; test: Ratio of effect of compound on VBL accumulation (antiPgp activity) to its intrinsic cellular toxicity; type: functional, Homo sapiens
Outline: (§2)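 Ratio IC50/EC50 of crystal violet cytotoxicity (5-day exposure) IC50 to the EC50 for DOX or [³H] VBL accumulation (3 h, 4 μM DOX or 5 nM VBL) in MDA435/LCC6 and MDA435/LCC6^MDR1 cells. Where no IC50 was reached, the highest non-toxic concentration tested, limited by solubility, was used.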

[4] = tested on: Breast cancer cell line; test: Concentration that reduces difference in reversal of [3H]VBL accumulation between MDA-435/LCC6 and MDA-435/LCC6-MDRI cells by 50%; type: functional, cell-based; conditions: Homo sapiens
Outline: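 They were then given test compound at five concentrations plus DOX (4 μM) or [³H] VBL (5 nM) for 3 h, in triplicate, and washed with ice-cold 0.15 M NaCl. Values were corrected for cell number. EC50 is the concentration halving the accumulation difference between the two lines, interpolated from dose-response curves. Mean ± SE, ≥3 experiments.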

[5] = Effect on reversal of DOX accumulation in MDA-435/LCC6 (Pgp-negative) cells.; type: functional; conditions: Homo sapiens
Outline: (§3)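 Test compound at five concentrations was added with DOX (4 μM) or [³H] VBL (5 nM) for 3 h, in triplicate. Cells were washed in ice-cold 0.15 M NaCl. DOX was measured fluorometrically after TCA extraction and VBL by scintillation, both normalized to cell number. Pgp-specific EC50 values were corrected for these effects.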

[6] = Potency relative to progesterone in reversing of DOX accumulation in MDA-435/LCC6 (Pgp-negative)cells; Not determined; type: functional, Homo sapiens
[7] = Effect on reversal of [3H]- VBL accumulation in MDA-435/LCC6 (Pgp-negative) cells.; type: functional; conditions: Homo sapiens; outline: as §3
[8] = Potency relative to progesterone in reversing of [3H]- VBL accumulation in MDA-435/LCC6 (Pgp-negative) cells.; type: functional, Homo sapiens; outline: as §3
[9] = tested on: Breast cancer cell line; test: Potency relative to progesterone in reducing the difference in reversal of DOX accumulation between MDA-435/LCC6 and MDA-435/LCC6-MDRI cells; type: functional, Homo sapiens; outline: as §1
[10] = Growth inhibitory activity on MDA-435/LCC6 ([…]) human breast cancer cells; type: functional, cell-based; conditions: Cancer cell lines
Outline: (§4)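 Cells exposed 24 h after plating to test agents at several concentrations for 5 days. Crystal violet (0.5% in 25% methanol) fix/stain, dye extracted in 0.1 M sodium citrate/25% methanol, absorbance at 540 nm as percent of untreated controls.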

[11] = tested on: Breast cancer cell line; test: Ratio of effect of compound on DOX accumulation (antiPgp activity) to its intrinsic cellular toxicity;; type: functional, Homo sapiens; outline: as §2
[12] = Growth inhibitory activity on MDA-435/LCC6-MDRI ([…]) human breast cancer cells; type: functional, cell-based; conditions: Cancer cell lines; outline: as §4
[13] = Potency relative to progesterone in reversing of DOX accumulation in MDA-435/LCC6 (Pgp-negative) cells.; type: functional, Homo sapiens; outline: as §3
[14] = tested on: Breast cancer cell line; test: Ratio of effect of compound on DOX accumulation (antiPgp activity) to its intrinsic cellular toxicity; type: functional, Homo sapiens; outline: as §2
[15] = tested on: Breast cancer cell line; test: Concentration that reduces the difference in reversal of DOX accumulation between MDA-435/LCC6 and MDA-435/LCC6-MDRI cells by 50%; type: functional, cell-based; conditions: Homo sapiens
Outline: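 Ice-cold NaCl wash, overnight 20% TCA extraction at 4 °C in dark, fluorescence ex 500/em 580 nm against DOX standard curve, normalized to cell number.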

[16] = Growth inhibitory activity on MDA-435/LCC6-MDRI ([…]) human breast cancer cells.; type: functional, cell-based; conditions: Cancer cell lines
Outline: (§5)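 MDA435/LCC6 (Pgp-negative) and MDA435/LCC6^MDR1 (Pgp-positive) cells were plated 24 h, then exposed 5 days to test agents at a range of concentrations in growth medium. Cells were fixed and stained with 0.5% crystal violet in 25% methanol, and dye was eluted in 0.1 M sodium citrate/25% methanol and read at 540 nm. […] Mean ± SE, ≥3 experiments.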

[17] = Growth inhibitory activity on MDA-435/LCC6 ([…]) human breast cancer cells.; type: functional, cell-based; conditions: Cancer cell lines; outline: as §5
[18] = tested on: Breast cancer cell line; test: To estimate the extent of resistance conferred by Pgp, the ratio of IC50 in MDA-435/LCC6-MDR1 and MDA-435/LCC6 cells (relative resistance of Pgp-positive cells) was used; type: functional, Homo sapiens
Outline: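 Retrovirally MDR1-transduced MDA435/LCC6^MDR1 and parental MDA435/LCC6 cells, 24 h after plating, exposed 5 days to graded agent concentrations. Fixed/stained with 0.5% crystal violet in 25% methanol, dye extracted in 0.1 M sodium citrate/25% methanol, A540. IC50 = concentration halving cell density versus untreated, interpolated.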

[19] = tested on: Breast cancer cell line; test: Ratio of effect of compound on VBL accumulation (antiPgp activity) to its intrinsic cellular toxicity;; type: functional, Homo sapiens
[20] = molecular target: ATP-dependent translocase ABCB1 (Homo sapiens, UniProt P08183); test: TP_TRANSPORTER: reversal of Vinblastine accumulation (Vinblastine: 0.005 uM) in MDA435/LCC6 MDR1 cells; type: functional, cell-based, MDA-MB-435/LCC6 MDR1
Sequence of ATP-dependent translocase ABCB1 (P08183 whole entry): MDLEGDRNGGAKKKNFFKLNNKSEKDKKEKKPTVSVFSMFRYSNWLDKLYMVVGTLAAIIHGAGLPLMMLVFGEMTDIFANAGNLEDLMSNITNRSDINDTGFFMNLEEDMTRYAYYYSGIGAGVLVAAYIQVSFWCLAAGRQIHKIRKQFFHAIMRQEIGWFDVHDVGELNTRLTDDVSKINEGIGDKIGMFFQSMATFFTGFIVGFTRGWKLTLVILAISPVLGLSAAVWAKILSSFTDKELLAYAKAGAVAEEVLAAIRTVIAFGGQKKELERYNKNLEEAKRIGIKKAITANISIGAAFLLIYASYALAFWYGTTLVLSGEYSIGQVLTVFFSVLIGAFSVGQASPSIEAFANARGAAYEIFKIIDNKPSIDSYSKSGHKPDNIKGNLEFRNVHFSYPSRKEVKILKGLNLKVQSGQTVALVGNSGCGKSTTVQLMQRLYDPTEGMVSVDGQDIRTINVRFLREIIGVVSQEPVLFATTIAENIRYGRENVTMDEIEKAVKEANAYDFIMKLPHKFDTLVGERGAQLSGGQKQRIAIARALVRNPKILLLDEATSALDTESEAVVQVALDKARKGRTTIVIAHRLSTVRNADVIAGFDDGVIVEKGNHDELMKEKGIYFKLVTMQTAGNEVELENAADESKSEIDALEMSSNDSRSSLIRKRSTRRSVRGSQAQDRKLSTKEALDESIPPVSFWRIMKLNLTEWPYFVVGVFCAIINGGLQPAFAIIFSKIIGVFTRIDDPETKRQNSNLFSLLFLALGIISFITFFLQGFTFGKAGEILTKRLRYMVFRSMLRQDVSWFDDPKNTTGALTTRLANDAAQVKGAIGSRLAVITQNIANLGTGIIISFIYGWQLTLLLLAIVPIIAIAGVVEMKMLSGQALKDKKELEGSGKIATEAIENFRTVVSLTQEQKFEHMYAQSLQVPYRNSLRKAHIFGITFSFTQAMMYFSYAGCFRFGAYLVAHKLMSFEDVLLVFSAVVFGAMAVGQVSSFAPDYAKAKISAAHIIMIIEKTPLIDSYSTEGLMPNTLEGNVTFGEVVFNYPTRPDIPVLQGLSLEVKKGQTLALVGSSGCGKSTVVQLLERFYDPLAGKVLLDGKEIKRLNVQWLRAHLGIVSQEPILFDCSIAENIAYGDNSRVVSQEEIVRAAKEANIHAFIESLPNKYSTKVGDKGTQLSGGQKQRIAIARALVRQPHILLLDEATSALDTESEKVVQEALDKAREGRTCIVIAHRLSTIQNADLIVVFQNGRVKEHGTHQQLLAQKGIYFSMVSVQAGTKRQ
Outline: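 VBL (5 nM) with test compound at five concentrations, in triplicate. Cells were rinsed with ice-cold 0.15 M NaCl and PBS, dried, trypsinized, and counted by scintillation; accumulation was corrected for cell number.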

SMILES	pEC50 [1]	pEC50 [7]	pEC50 [20]	Relative potency [2]	Ratio [3]	pEC50 [4]	pEC50 [5]	Relative potency [6]	Relative potency [8]	Relative potency [9]	pIC50 [10]	Ratio [11]	pIC50 [12]	Relative potency [13]	Ratio [14]	pEC50 [15]	pIC50 [16]	pIC50 [17]	Relative resistance [18]	Ratio [19]
CCNC(=O)Nc1ccc(S[C@@H]2CC3=CC(=O)CC[C@]3(C)C3CC[C@]4(C)C(C(C)=O)CCC4C32)cc1 (stereo partly drawn)	6.15	5.82	–	14.2	>13.3	5.89	6.00	42.7	14	31.3	< 4.70	>20	< 4.70	–	–	–	–	–	–	–
CC(=O)[C@H]1CC[C@H]2[C@@H]3CCC4=CC(=O)CC[C@]4(C)[C@H]3CC[C@]12C [PROGESTERONE]	–	4.68	–	–	–	4.73	4.37	–	–	–	–	–	–	–	–	4.65	4.44	4.56	–	–
C/C=C/C[C@@H](C)[C@@H](O)[C@H]1C(=O)N[C@@H](CC)C(=O)N(C)CC(=O)N(C)[C@@H](CC(C)C)C(=O)N[C@@H](C(C)C)C(=O)N(C)[C@@H](CC(C)C)C(=O)N[C@@H](C)C(=O)N[C@H](C)C(=O)N(C)[C@@H](CC(C)C)C(=O)N(C)[C@@H](CC(C)C)C(=O)N(C)[C@@H](C(C)C)C(=O)N1C [CYCLOSPORINE]	6.30	–	–	–	–	–	–	–	–	–	–	–	–	–	–	–	–	–	–	–
COc1ccc(CCN(C)CCCC(C#N)(c2ccc(OC)c(OC)c2)C(C)C)cc1OC (stereo not drawn)	5.62	–	–	–	–	5.92	5.39	–	–	–	–	–	–	–	–	–	4.20	4.18	–	–

More lines, main results first:

pEC50 [1]	pEC50 [7]	pEC50 [20]	SMILES	Relative potency [2]	Ratio [3]	pEC50 [4]	pEC50 [5]	Relative potency [6]	Relative potency [8]	Relative potency [9]	pIC50 [10]	Ratio [11]	pIC50 [12]	Relative potency [13]	Ratio [14]	pEC50 [15]	pIC50 [16]	pIC50 [17]	Relative resistance [18]	Ratio [19]
6.22	6.15	–	CC(=O)[C@H]1CCC2C3C(CC[C@@]21C)[C@@]1(C)CCC(=O)C=C1C[C@H]3Sc1ccc(NC(=O)N[C@H](C)c2ccccc2)cc1 (stereo partly drawn)	24.5	>28.6	6.10	6.05	–	28.2	37.2	< 4.70	–	< 4.70	44.8	>22.2	–	–	–	–	–
4.83	4.48	–	CC(=O)[C@H]1CCC2C3C(CC[C@@]21C)[C@@]1(C)CCC(=O)C=C1C[C@H]3Sc1ccc(NC(=O)NS(=O)(=O)c2ccc(C)cc2)cc1 (stereo partly drawn)	0.5	–	4.46	4.43	–	0.6	1.5	–	0.6	–	1.1	–	–	4.42	4.66	1.7	0.7
6.22	6.05	–	CC(=O)C1CCC2C3C(CC[C@]12C)[C@@]1(C)CCC(=O)C=C1C[C@H]3Sc1ccc(NC(=O)NCCCl)cc1 (stereo partly drawn)	22.5	–	6.10	6.15	–	23.5	40.5	–	3.2	–	60.2	–	–	5.14	5.49	2.2	3.6
–	–	6.15	CC(=O)C1CC[C@H]2[C@@H]3[C@H](Sc4ccc(NC(=O)N[C@H](C)c5ccccc5)cc4)CC4=CC(=O)CC[C@]4(C)[C@H]3CC[C@]12C (stereo partly drawn)	–	–	–	–	–	–	–	–	–	–	–	–	–	–	–	–	–
